# Published values of several laboratories.
# Target: Carbonic anhydrase 12 (CA12, Homo sapiens, UniProt O43570)
# Read-out: enzyme activity
# Mode: inhibitor
SMILES,method,measurement,result
CS(=O)(=O)Nc1ccc(Nc2nc(-c3cc4cc(Br)ccc4oc3=O)cs2)cc1Oc1ccccc1,absorbance,IC50,610 nM
N#CSCCCCOc1ccc2c(-c3ccccc3)cc(=O)oc2c1,stopped-flow,Ki,234 nM
COc1ccc2oc(=O)c(-c3csc(Nc4ccc(C(=O)O)cc4)n3)cc2c1,absorbance,IC50,1880 nM
Cc1cc(=O)oc2cc(OCCCCSC#N)ccc12,stopped-flow,Ki,54.2 nM
Cc1ccc(OC(=O)c2ccc(=O)oc2)cc1,stopped-flow,Ki,1830 nM
NS(=O)(=O)c1ccc(-c2ccc(Nc3ccncc3)cc2)cc1,absorbance,IC50,880 nM
COc1ccc(-n2cc(COC(=O)c3ccc(=O)oc3)nn2)cc1,stopped-flow,Ki,54800 nM
NS(=O)(=O)c1ccc(-c2ccc(Nc3ccc(F)c(Cl)c3)cc2)cc1,absorbance,IC50,2780 nM
CS(=O)(=O)Nc1ccc(Nc2nc(-c3cc4ccccc4oc3=O)cs2)cc1Oc1ccccc1,absorbance,IC50,790 nM
CC1CCCCC1OC(=O)c1ccc(=O)oc1 (stereo not shown),stopped-flow,Ki,82800 nM
